Measurements as given in ChEMBL document CHEMBL2163211, “Antiviral chromones from the stem of Cassia siamea” (J Nat Prod, 2012).
Converted amounts (≈) assume the structure as drawn.

What was measured:
Tobacco mosaic virus [1] = assay: Antiviral activity against Tobacco mosaic virus infected in right side leaf of Nicotiana glutinosa at 40 uM after 3 to 4 days by half-leaf method; assay type: functional
Summary of the method: (§1)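 Half-leaf assay on N. glutinosa (local lesion host, 5–6-leaf stage, insect-free greenhouse). Purified TMV diluted to 32 μg/mL in 0.01 M PBS, mixed with compound (DMSO stock diluted with water) for 30 min, then rubbed on the left half-leaf; the right half received virus plus equal DMSO as control. Local lesions counted 3 or 4 days later, three repetitions; inhibition = (C−T)/C×100; ningnanmycin positive control.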

Tobacco mosaic virus [2] = assay: Antiviral activity against Tobacco mosaic virus infected in right side leaf of Nicotiana glutinosa at 20 uM after 3 to 4 days by half-leaf method; assay type: functional; summary of the method: as §1
Tobacco mosaic virus [3] = assay: Antiviral activity against Tobacco mosaic virus infected in right side leaf of Nicotiana glutinosa after 3 to 4 days by half-leaf method; assay type: functional, organism-based; summary of the method: as §1
Tobacco mosaic virus [4] = assay: Antiviral activity against Tobacco mosaic virus infected in leaf of Nicotiana glutinosa assessed as protection against viral infection at 20 uM treated 6 hrs before infection; assay type: functional
Summary of the method: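 Protection test: N. glutinosa leaves pretreated with 20 μM compound solution or DMSO solution for 6 h, then inoculated with purified TMV. Local lesions counted on the host leaves and inhibition rate computed from lesion numbers versus the DMSO control.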

[5] = Therapeutic index, ratio of CC50 for human C8166 cells to EC50 for HIV1; assay type: cell-based; settings: read-out: Ratio CC50/EC50
Summary of the method: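 Ratio of CC50 (MTT cytotoxicity in C8166 cells) to EC50, where EC50 comes from an assay of inhibition of HIV-1 cytopathic effects; azidothymidine served as the positive control.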

Tobacco mosaic virus [6] = assay: Antiviral activity against Tobacco mosaic virus infected in right side leaf of Nicotiana glutinosa at 80 uM after 3 to 4 days by half-leaf method; assay type: functional; summary of the method: as §1
Tobacco mosaic virus [7] = assay: Antiviral activity against Tobacco mosaic virus infected in right side leaf of Nicotiana glutinosa at 10 uM after 3 to 4 days by half-leaf method; assay type: functional; summary of the method: as §1
[8] = test system: Human immunodeficiency virus 1; assay: Antiviral activity against HIV1 infected in human C8166 cells assessed as inhibition of virus-induced cytopathic effect; assay type: functional, organism-based; settings: Human immunodeficiency virus 1, C8166
Summary of the method: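 HIV-1 cytopathic-effect inhibition assay in C8166 cells gives EC50; cytotoxicity to C8166 cells measured in parallel by MTT to give CC50. Azidothymidine served as positive control.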

[9] = Cytotoxicity against human C8166 cells by MTT assay; assay type: cell-based
Summary of the method: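 C8166 cells assessed by MTT, with cytotoxicity expressed as CC50; azidothymidine served as the positive control.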

Tobacco mosaic virus [10] = assay: Antiviral activity against Tobacco mosaic virus infected in right side leaf of Nicotiana glutinosa at 5 uM after 3 to 4 days by half-leaf method; assay type: functional; summary of the method: as §1
Tobacco mosaic virus [11] = assay: Antiviral activity against Tobacco mosaic virus infected in right side leaf of Nicotiana glutinosa at 160 uM after 3 to 4 days by half-leaf method; assay type: functional; summary of the method: as §1

Structure (SMILES)	inhibition at 40 µM (Tobacco mosaic virus [1]) [%]	inhibition at 20 µM (Tobacco mosaic virus [2]) [%]	IC50 (Tobacco mosaic virus [3]) [µM]	inhibition at 20 µM (Tobacco mosaic virus [4]) [%]	selectivity ratio [5]	inhibition at 80 µM (Tobacco mosaic virus [6]) [%]	inhibition at 10 µM (Tobacco mosaic virus [7]) [%]	EC50 [8] [mg/L]	CC50 [9] [mg/L]	inhibition at 5 µM (Tobacco mosaic virus [10]) [%]	inhibition at 160 µM (Tobacco mosaic virus [11]) [%]
CC(C)c1cc(=O)c2c(O)cc(O[C@@H]3O[C@H](CO)[C@@H](O)[C@H](O)[C@H]3O)cc2o1 [URACHROMONE A]	22.4	11.5	156	13.7	31	30.7	8.11	2.24 (≈ 5.86 µM)	69.5 (≈ 182 µM)	4.76	50.9
COc1cc(CC(C)=O)c2c(=O)cc(CCCOC(C)=O)oc2c1 [SIAMCHROMONES D]	–	7.5	–	–	> 107	–	–	1.87 (≈ 5.63 µM)	> 200	–	–
Cc1cn([C@H]2C[C@H](N=[N+]=[N-])[C@@H](CO)O2)c(=O)[nH]c1=O [ZIDOVUDINE]	–	–	–	–	> 5880	–	–	0.034 (≈ 0.127 µM)	> 200	–	–
Cc1cc(=O)c2c(CC(C)O[C@@H]3O[C@H](CO)[C@@H](O)[C@H](O)[C@H]3O)cc(O)cc2o1 (some centres undefined)	–	8.6	–	–	63.3	–	–	1.87 (≈ 4.72 µM)	118 (≈ 299 µM)	–	–
CNCC(=O)N[C@@H](CO)C(=O)N[C@H]1[C@H](O)[C@@H](O)[C@H](n2ccc(N)nc2=O)O[C@@H]1C(N)=O [NINGNANMYCIN]	48.3	30.2	49.9	27.4	–	61.3	22.6	–	–	11.8	82.7
COc1cc2oc(C)cc(=O)c2c(O)c1CC=C(C)C	–	8.7	–	–	15.2	–	–	4.89 (≈ 17.8 µM)	74.3 (≈ 271 µM)	–	–
COc1cc2c(c3oc(C)cc(=O)c13)C=CC(C)(C)O2	–	9.2	–	–	8.3	–	–	4.49 (≈ 16.5 µM)	37.3 (≈ 137 µM)	–	–
CC1(C)Oc2cc3oc(CO)cc(=O)c3c(O)c2C[C@@H]1O[C@@H]1O[C@H](CO)[C@@H](O)[C@H](O)[C@H]1O	–	–	–	–	> 109	–	–	–	> 200	–	–
COc1cc2c(c3oc(CCCO)cc(=O)c13)C=CC(C)(C)O2 [SIAMCHROMONES G]	–	5.7	–	–	> 23.6	–	–	8.46 (≈ 26.7 µM)	> 200	–	–
Cc1cc(=O)c2c(O)c(C)c(O)c(C)c2o1	–	8.6	–	–	10.5	–	–	5.46 (≈ 24.8 µM)	57.5 (≈ 261 µM)	–	–
CC(=O)[C@@H]1c2cc(O)cc(O)c2C(=O)C[C@]1(C)O	–	6.4	–	–	28	–	–	3.16 (≈ 12.6 µM)	88.3 (≈ 353 µM)	–	–
COc1cc(CC(C)=O)c2c(=O)cc(C(=O)CCO)oc2c1 [SIAMCHROMONES B]	–	9.8	–	–	16.3	–	–	5.22 (≈ 17.2 µM)	85.2 (≈ 280 µM)	–	–
COc1cc2c(c3oc(C(=O)O)cc(=O)c13)C=CC(C)(C)O2 [PERFORATIC ACID]	25.4	13.6	127	10.2	2.3	36.8	9.27	11.5 (≈ 38.2 µM)	26.5 (≈ 87.7 µM)	5.62	54.7
CC1=CC2(O)OC(C)=Cc3cc(O)cc(c32)O1 (centres undefined) [BARAKOL]	–	9	–	–	17.1	–	–	4.28 (≈ 18.4 µM)	73.4 (≈ 316 µM)	–	–
COc1cc(CC(C)=O)c2c(=O)cc(CCCO)oc2c1 [SIAMCHROMONES C]	–	8.6	–	–	6.87	–	–	6.34 (≈ 21.8 µM)	43.6 (≈ 150 µM)	–	–
Cc1cc(=O)c2c(O)c(C)c(O[C@@H]3O[C@H](CO)[C@@H](O)[C@H](O)[C@H]3O)c(C)c2o1 [UNCINOSIDE A]	–	7.9	–	–	5.89	–	–	3.87 (≈ 10.1 µM)	22.8 (≈ 59.6 µM)	–	–
C/C=C/c1cc(=O)c2c(CC(C)=O)cc(O)cc2o1 [SIAMCHROMONES E]	–	9.2	–	–	9.37	–	–	2.85 (≈ 11 µM)	26.7 (≈ 103 µM)	–	–
CC(=O)Cc1cc(O)cc2oc(C(=O)CCO)cc(=O)c12 [SIAMCHROMONES A]	30.3	15.2	86.4	18.4	26	47.2	11.4	4.87 (≈ 16.8 µM)	127 (≈ 436 µM)	6.21	62.4
CC1(C)C=Cc2c(cc(O)c3c(=O)cc(CCCO)oc23)O1 [SIAMCHROMONES F]	61.4	35.3	31.2	42.7	68	89.2	26.7	2.89 (≈ 9.56 µM)	196 (≈ 650 µM)	13.5	96.8
CC(=O)Cc1cc(O)cc2oc(C)cc(=O)c12	–	6.7	–	–	13.5	–	–	6.58 (≈ 28.3 µM)	88.7 (≈ 382 µM)	–	–
